Assay [1] is described as follows: reducers of endogenous Her2 protein level, primary screen, SKBR3 breast tumor cells, AlphaScreen, ATP viability (AID 461;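 active means Her2 level under about 52% in both replicate screens, with viability over 70% of control, limit read from the data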;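 on Her2 level: lower value means less Her2 protein in the cells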;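 on viability: percent of carrier control wells set as 100% viability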). The following applies: 18-24 h, measured here: SKBR3 viability, ATP luminescence, at 10 µM. A general note: Alpha assays give light when donor and acceptor beads are brought close together.
The target in assay [2] is Receptor tyrosine-protein kinase erbB-2 (Homo sapiens) (UniProt P04626). Described as above. The following applies: 18-24 h, at 10 µM, stronger effect = lower value.
Assay [3] in a line: SK-BR-3 cell growth inhibitors, pilot screen, 24 h, human (AID 572).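 Further: compound exposure lasted between 18 and 24 h rather than exactly 24 h; 100% = carrier-treated control wells.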 The following applies: SK-BR-3 viability, CellTiter-Glo luminescence, at 10 µM, stronger effect = lower value. A general note: ATP-based viability assays read luminescence as a measure of living cells.
Assay [4] is described as follows: HUVEC growth inhibition – cell-based, human, primary screen (AID 575;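 active means viability at or below 30% in both replicate assays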;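 further: 100% = median of untreated cell wells with 0.1% DMSO on each plate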). The following applies: HUVEC proliferation, CellTiter-Glo luminescence, 72 h; at 10 µM; stronger effect = lower value. In a few lines: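 Assay system: Primary human umbilical vein endothelial cells | Quantity: 1250 cells per well | Medium: Supplemented EBM, 2% fetal bovine serum | Detection: CellTiter-Glo luminescence measuring cellular ATP | Read-out: % viability vs DMSO wells | Plate: Collagen-coated 384-well format | Times: 72 h exposure, 37 °C, 5% CO2, 30 min RT equilibration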

Assay [5] in a line: growth inhibitors of H69AR lung tumor, primary screen, human, duplicate replicates (AID 580;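 active means viability at or under a set limit in both replicates, limit being median viability minus 3 SD, cut at about 48% in these data, passing the limit was not always enough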;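 further: 100% = mean luminescence of untreated wells and 0% = no signal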). The following applies: H69AR lung tumor cells viability, ATP luminescence, 72 h; at 10 µM; stronger effect = lower value.
A short description of assay [6]: reversal of MRP1-mediated doxorubicin resistance, pilot screen, H69AR cells, doxorubicin co-treatment (AID 601;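 active means viability loss from added drug above about 55%, and viability with drug at most 40%, in both replicates, limit read from the data, passing the limit was not always enough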). The following applies: CellTiter-Glo, 72 h, at 10 µM; for differential viability (reversal): stronger effect = higher value.
Assay [7] can be described thus: 384-well plate pilot, post-Golgi transport modulator project, inhibition of yeast transport mutant growth (AID 636; in the data active means inhibition above about 31%). The following applies: absorbance 615 nm, about 18 h, stronger effect = higher value.
Assay [8] is described as follows: growth suppression of yeast trafficking mutant, preliminary HTS, modulators of trafficking downstream of Golgi apparatus project, 1536-format plate, OD 615 nm (AID 637; in the data active means inhibition above about 30%). The following applies: yeast transport mutant growth, absorbance 615 nm, 18 h; stronger effect = higher value.
The mark [9] stands for this setting: H69AR cells + 2 uM doxorubicin, measured here: viability with 2 uM doxorubicin, stronger effect = lower value.
Where [10] appears, read: H69AR cells, compound alone cytotoxicity.

Calls of active or inactive are those of the source.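 How the source made its calls, unless noted: active means viability at or below 10% of carrier control in both of two separate runs; inconclusive means viability at or below 10% in only one of the two runs; inactive means the rest.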

Chain of Receptor tyrosine-protein kinase erbB-2 (Homo sapiens) (P04626 whole entry, looked up): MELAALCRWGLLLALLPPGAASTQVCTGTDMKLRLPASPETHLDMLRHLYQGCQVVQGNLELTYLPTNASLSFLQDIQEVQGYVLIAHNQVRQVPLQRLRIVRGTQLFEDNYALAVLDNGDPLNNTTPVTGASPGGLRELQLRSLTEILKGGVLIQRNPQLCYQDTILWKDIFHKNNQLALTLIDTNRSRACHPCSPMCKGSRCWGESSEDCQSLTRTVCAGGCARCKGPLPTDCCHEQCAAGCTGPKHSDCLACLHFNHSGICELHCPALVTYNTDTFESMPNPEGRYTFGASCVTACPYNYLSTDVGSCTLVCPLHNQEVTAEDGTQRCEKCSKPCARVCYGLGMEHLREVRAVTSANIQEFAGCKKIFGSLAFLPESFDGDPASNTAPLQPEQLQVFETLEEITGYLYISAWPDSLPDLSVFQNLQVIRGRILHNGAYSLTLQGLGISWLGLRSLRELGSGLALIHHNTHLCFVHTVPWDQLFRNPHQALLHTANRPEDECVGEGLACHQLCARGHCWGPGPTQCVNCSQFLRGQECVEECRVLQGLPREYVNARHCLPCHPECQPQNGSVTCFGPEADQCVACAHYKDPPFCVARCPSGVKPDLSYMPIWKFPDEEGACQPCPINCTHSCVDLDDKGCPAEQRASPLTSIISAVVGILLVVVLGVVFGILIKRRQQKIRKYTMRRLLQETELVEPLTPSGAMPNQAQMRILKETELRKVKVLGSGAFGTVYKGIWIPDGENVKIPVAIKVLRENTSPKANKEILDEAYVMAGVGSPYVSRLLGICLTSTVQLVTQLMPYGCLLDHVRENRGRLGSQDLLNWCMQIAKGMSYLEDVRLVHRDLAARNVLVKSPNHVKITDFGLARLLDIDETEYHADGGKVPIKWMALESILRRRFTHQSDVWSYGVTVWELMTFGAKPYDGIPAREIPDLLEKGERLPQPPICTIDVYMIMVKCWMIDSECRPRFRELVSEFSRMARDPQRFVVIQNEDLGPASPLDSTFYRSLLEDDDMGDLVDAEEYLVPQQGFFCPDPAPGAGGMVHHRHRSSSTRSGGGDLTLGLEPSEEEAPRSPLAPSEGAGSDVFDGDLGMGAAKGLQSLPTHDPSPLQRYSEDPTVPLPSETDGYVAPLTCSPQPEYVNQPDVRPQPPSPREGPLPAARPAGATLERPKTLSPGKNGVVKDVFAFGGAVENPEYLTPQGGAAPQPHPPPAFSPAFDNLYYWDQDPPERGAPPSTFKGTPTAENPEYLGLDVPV

A word on the viability: it is a read-out of living cells in per cent, often relative to untreated cells. As usually defined, the inhibition is the change of the read-out against control, counted positive when it falls. As to `COc1ccccc1CNS(=O)(=O)c1cccc(S(=O)(=O)N2CCOCC2)c1`, the viability in assay [1] is 91.5%; in assay [3], 91.5% (inactive); in assay [4], 81.6% (inactive); in assay [5], 91.7% (inactive); in assay [6] (setting [9]) it was 88.3%; in assay [6] (setting [10]) it was 91.7%. Further, the Her2 level in assay [2] is 101% (inactive). In addition, in assay [6] (H69AR cells + 2 uM doxorubicin), the differential viability (reversal) was 3.38% (inactive). Further, the inhibition in assay [7] is -3.2% (inactive); in assay [8], -1.48% (inactive).

`CCOC(=O)c1[nH]c(C)c(C(=O)Nc2cc(OC)ccc2OC)c1C`: the viability is 81% in assay [1]; 81% (inactive) in assay [3]; 47.4% (inactive) in assay [4]; 25.5% (active) in assay [5]; 71.3% in assay [6] (setting [9]); 25.5% in assay [6] (setting [10]). For the same molecule, the Her2 level in assay [2] is 65% (inactive). The differential viability (reversal) in assay [6] (H69AR cells + 2 uM doxorubicin) is -45.8% (inactive). For the same molecule, the inhibition is -2.24% (inactive) in assay [7] and -4.92% (inactive) in assay [8].

Consider `CN(CC(O)COc1ccc(OCC(O)CN(C)C2CCCCC2)cc1)C1CCCCC1` (stereo not given), for which the viability in assay [1] was 88%; in assay [3], 88% (inactive); in assay [4] it was 65.5% (inactive); in assay [5], 89.9% (inactive); in assay [6] (setting [9]), 79.5%; in assay [6] (setting [10]) it was 89.9%. Further, in assay [2], the Her2 level was 82% (inactive). The differential viability (reversal) in assay [6] (H69AR cells + 2 uM doxorubicin) is 10.4% (inactive). Besides, the inhibition was -5.66% (inactive) in assay [7] and 4.6% (inactive) in assay [8].

In the case of `Fc1ccc(-c2cnc[nH]2)cc1`, the viability in assay [1] is 98.5%; in assay [3], 98.5% (inactive); in assay [4], 80.8% (inactive); in assay [5], 96.7% (inactive); in assay [6] (setting [9]), 90.4%; in assay [6] (setting [10]), 96.7%. Moreover, the Her2 level in assay [2] was 99.5% (inactive). The differential viability (reversal) in assay [6] (H69AR cells + 2 uM doxorubicin) was 6.2% (inactive). The inhibition was 1.32% (inactive) in assay [7] and -8.55% (inactive) in assay [8].

Take `NC(=O)c1oc2ccc(Cl)cc2c1NC(=O)CN1CCOCC1`: the viability was 93.5% in assay [1]; 93.5% (inactive) in assay [3]; 85.3% (inactive) in assay [4]; 98.5% (inactive) in assay [5]; 88.4% in assay [6] (setting [9]); 98.5% in assay [6] (setting [10]). Further, in assay [2], the Her2 level was 81% (inactive). For the same molecule, the differential viability (reversal) in assay [6] (H69AR cells + 2 uM doxorubicin) is 10.1% (inactive). Also, the inhibition in assay [7] is -5.26% (inactive); in assay [8], -2.36% (inactive).

`N#C[C@@H]1[C@@H]2C(=O)N(c3ccc4c(c3)OCCO4)C(=O)[C@@H]2C2c3ccccc3C=CN21` (stereo not given in full): the viability is 84.5% in assay [1]; 84.5% (inactive) in assay [3]; 95.8% (inactive) in assay [4]; 92.8% (inactive) in assay [5]; 93.6% in assay [6] (setting [9]); 92.8% in assay [6] (setting [10]). In addition, the Her2 level in assay [2] was 72% (inactive). For the same molecule, the differential viability (reversal) in assay [6] (H69AR cells + 2 uM doxorubicin) was -0.82% (inactive). The inhibition in assay [7] was -0.53% (inactive); in assay [8], -5.48% (inactive).

Regarding `N#CC(C(=O)Nc1ccc(Cl)c(Cl)c1)=C1Nc2ccccc2N1`, the viability was 90.5% in assay [1]; 90.5% (inactive) in assay [3]; 36% (inactive) in assay [4]; 13.5% (active) in assay [5]; 24.3% in assay [6] (setting [9]); 13.5% in assay [6] (setting [10]). The Her2 level in assay [2] is 72.5% (inactive). Moreover, the differential viability (reversal) in assay [6] (H69AR cells + 2 uM doxorubicin) was -10.8% (inactive). For the same molecule, the figures for the inhibition in assay [7] and in assay [8] were -0.66% (inactive) and -1.61% (inactive), respectively.

Turning to `CC(C)(C)OC(=O)N1CCOCCOCCN(C(=O)OC(C)(C)C)CCOCCOCC1`, the viability in assay [1] was 97.5%; in assay [3], 97.5% (inactive); in assay [4], 83% (inactive); in assay [5], 93.4% (inactive); in assay [6] (setting [9]), 96.4%; in assay [6] (setting [10]) it was 93.4%. Besides, the Her2 level in assay [2] was 112% (inactive). Also, in assay [6] (H69AR cells + 2 uM doxorubicin), the differential viability (reversal) is -2.94% (inactive). In addition, the inhibition in assay [7] is -3.16% (inactive); in assay [8] it was 5.74% (inactive).

With `O=C(CCCN1C(=O)c2ccccc2C1=O)N1CCC(c2ccccc2)C1` (stereo not given), the viability in assay [1] was 110%; in assay [3], 110% (inactive); in assay [4], 114% (inactive); in assay [5] it was 96.4% (inactive); in assay [6] (setting [9]), 97.8%; in assay [6] (setting [10]), 96.4%. Also, the Her2 level in assay [2] was 108% (inactive). The differential viability (reversal) in assay [6] (H69AR cells + 2 uM doxorubicin) was -1.44% (inactive). The inhibition was -5% (inactive) in assay [7] and 0.33% (inactive) in assay [8].

On to `C=CCNC(=O)CNS(=O)(=O)c1ccc(F)cc1`, for which the viability in assay [1] was 87%; in assay [3], 87% (inactive); in assay [4], 92.5% (inactive); in assay [5], 95.4% (inactive); in assay [6] (setting [9]), 93.6%; in assay [6] (setting [10]), 95.4%. Besides, the Her2 level in assay [2] was 95.5% (inactive). Besides, the differential viability (reversal) in assay [6] (H69AR cells + 2 uM doxorubicin) is 1.88% (inactive). Moreover, the results for the inhibition in assay [7] and in assay [8] were -1.45% (inactive) and 0% (inactive), respectively.

Regarding `CC(C)[C@H](NC(=O)NCc1ccc(Cl)cc1)C(=O)O`, the viability in assay [1] is 86%; in assay [3], 86% (inactive); in assay [4], 89.1% (inactive); in assay [5], 103% (inactive); in assay [6] (setting [9]) it was 91.9%; in assay [6] (setting [10]) it was 103%. For the same molecule, in assay [2], the Her2 level is 77% (inactive). For the same molecule, the differential viability (reversal) in assay [6] (H69AR cells + 2 uM doxorubicin) was 11.2% (inactive). The figures for the inhibition in assay [7] and in assay [8] were -4% (inactive) and -4.75% (inactive), respectively.

As to `CC(=O)Nc1ccc(-c2cc3ccccc3o2)cc1`, the viability in assay [1] was 103%; in assay [3], 103% (inactive); in assay [4], 82.4% (inactive); in assay [5], 95.9% (inactive); in assay [6] (setting [9]), 83.9%; in assay [6] (setting [10]), 95.9%. In addition, in assay [2], the Her2 level is 89% (inactive). In addition, in assay [6] (H69AR cells + 2 uM doxorubicin), the differential viability (reversal) was 12% (inactive). Further, the values for the inhibition in assay [7] and in assay [8] were -6.44% (inactive) and -5.08% (inactive), respectively.

Take `CC(=O)Nc1cccc(NC(=O)C2CCCN2C(=O)Nc2ccc(C)cc2)c1` (stereo not given): the viability in assay [1] is 89%; in assay [3], 89% (inactive); in assay [4] it was 99.9% (inactive); in assay [5], 100% (inactive); in assay [6] (setting [9]), 89.7%; in assay [6] (setting [10]), 100%. In assay [2], the Her2 level was 93.5% (inactive). In assay [6] (H69AR cells + 2 uM doxorubicin), the differential viability (reversal) was 10.7% (inactive). The inhibition in assay [7] was -0.68% (inactive); in assay [8], -6.89% (inactive).

As for `CN1CCN(C(=O)C2(NC(=O)Nc3cccc(F)c3)CCCCC2)CC1`, the viability is 81% in assay [1]; 81% (inactive) in assay [3]; 97.4% (inactive) in assay [4]; 93.9% (inactive) in assay [5]; 103% in assay [6] (setting [9]); 93.9% in assay [6] (setting [10]). The Her2 level in assay [2] is 97% (inactive). In assay [6] (H69AR cells + 2 uM doxorubicin), the differential viability (reversal) was -9.36% (inactive). In addition, the figures for the inhibition in assay [7] and in assay [8] were -3.65% (inactive) and -3.02% (inactive), respectively.

Consider `O=S(=O)(NCC1CCCO1)c1ccc(S(=O)(=O)N2CCc3ccccc3C2)cc1` (stereo not given), for which the viability in assay [1] is 90%; in assay [3], 90% (inactive); in assay [4], 94.9% (inactive); in assay [5], 94.8% (inactive); in assay [6] (setting [9]) it was 89.8%; in assay [6] (setting [10]), 94.8%. In addition, in assay [2], the Her2 level is 93.5% (inactive). In addition, the differential viability (reversal) in assay [6] (H69AR cells + 2 uM doxorubicin) is 5.08% (inactive). Also, the inhibition in assay [7] was 0.26% (inactive); in assay [8] it was 2.42% (inactive).

(Values after PubChem BioAssay.)
